Results: the EternaBench riboswitch data

Experiments:
MS2 coat protein [1] = experiment: apparent Kd, MS2 coat protein; higher = weaker binding; RNA-MaP array; theophylline 2 mM where present
Summary of the method: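 The apparent Kd is reported as the median of filtered per-cluster binding-curve fits. To get these curves, designs transcribed by stalled E. coli RNA polymerase on Illumina sequencing-chip clusters were titrated with SNAP-549-labelled MS2 coat protein from 0.7 or 1.5 nM, doubling to 3 µM. Titrations were run without and then with constant ligand in 100 mM Tris-HCl pH 7.5, 80 mM KCl, 4 mM MgCl2, BSA, DTT, yeast tRNA and Tween-20, and green signal was normalised to red-channel RNA signal and control-cluster median Fmax.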

MS2 coat protein [2] = experiment: apparent Kd, MS2 coat protein; higher = weaker binding; RNA-MaP array
Summary of the method: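 Incubations were done at room temperature with fluorescently labeled MS2 coat protein at 1.5 nM to 3 μM and designed RNAs transcribed on an Illumina sequencing chip from sequenced DNA templates, with or without input ligand. Apparent Kd is the median of binding curves fitted for each cluster. Designs with fewer than 10 measured clusters were excluded.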

[3] = designed as: OFF switch for theophylline, no ligand
[4] = ligand present: theophylline, designed as: OFF switch for theophylline
[5] = designed as: ON switch for theophylline, no ligand
[6] = ligand present: theophylline, designed as: ON switch for theophylline
[7] = designed as: OFF switch for flavin mononucleotide, no ligand
[8] = ligand present: flavin mononucleotide, designed as: OFF switch for flavin mononucleotide
[9] = designed as: ON switch for flavin mononucleotide, no ligand
[10] = ligand present: flavin mononucleotide, designed as: ON switch for flavin mononucleotide
[11] = designed as: ON switch for tryptophan, no ligand
[12] = ligand present: tryptophan, designed as: ON switch for tryptophan

AAAACACAUGAGGAUCACCCAUGUCAUGAUACCAGUCCACAUGAGGACCCUUGGCAGCAUAAAAUGGGUAACAUGAGGAUAACCC
apparent Kd (MS2 coat protein [1]; [3]): 29.6 nM | apparent Kd (MS2 coat protein [1]; [4]): 82.8 nM

AAAGAUACCAGAGAUACCAGCCAAAAUUAAAAUAAAACCUCACAUGAGGAUCACCCAUGUGGCCCUUGGCAGCUCCCUUGGCAGC
apparent Kd (MS2 coat protein [1]; [3]): 12.5 nM | apparent Kd (MS2 coat protein [1]; [4]): 53.7 nM

AACAUGAGGAUCACCCAUGUCAUGUUGGAUACCAGCCAAUAAUAAGGCCCUUGGCAGCUAUAGAUCGAUGAUCCAUGAGGAUCAC
apparent Kd (MS2 coat protein [1]; [3]): 34.5 nM | apparent Kd (MS2 coat protein [1]; [4]): 25.3 nM

AAGCAGGGUGUAAAAUAAAUAAUCACUGAUACCAGACUAUGAGAUGUCCCUUGGCAGCAGAAACAUGAGGAUCACCCAUGUAAUA
apparent Kd (MS2 coat protein [1]; [3]): 22.7 nM | apparent Kd (MS2 coat protein [1]; [4]): 32.3 nM

AAUAAGUACUUUGAUACCAGCCUGCCAUCAUGCUAAUUUACAUGAGGAUCACCCAUGUUAGGCCCUUGGCAGCAAAGUGCAAUAA
apparent Kd (MS2 coat protein [1]; [3]): 12.5 nM | apparent Kd (MS2 coat protein [1]; [4]): 25.6 nM

AAUUAAUUAACCGAUACCAGCCAACCAAAACAUGAGGAUCACCCAUGUAAGAAGAAGGGUGGCCCUUGGCAGCGGUUAAUUAAUU
apparent Kd (MS2 coat protein [1]; [5]): 27.8 nM | apparent Kd (MS2 coat protein [1]; [6]): 9.07 nM

ACAUGAACAUGAGGAUCACCCAUGUGGGAUACCAGCGUGUAUGAGCGCCCUUGGCAGCUCAUGACAUGAGGAUCACCCAUGUUGG
apparent Kd (MS2 coat protein [1]; [3]): 262 nM | apparent Kd (MS2 coat protein [1]; [4]): 453 nM

ACAUGAGGAUCACCCAUGUAACGUCUUGAUACCAGACGAGAAGUAGUCCCUUGGCAGCAAAUACGUGAGGGUCACACAUGUGUAA
apparent Kd (MS2 coat protein [1]; [3]): 23.4 nM | apparent Kd (MS2 coat protein [1]; [4]): 61.5 nM

GUCAGGUGGACAGGAUAUCGUGCUCGUAGACAUGAGGAUCACCCAUGUUCGCUCUUCUUCGGCAUCGAGAAGGGUCUCCAAUCU
apparent Kd (MS2 coat protein [2]; [7]): 34.8 nM | apparent Kd (MS2 coat protein [2]; [8]): 35.8 nM

GUCAUUGCGGAGGAUAUAAAGCAAACCAAGAUGUUAGAAGGCCGGACAUGAGGAUCACCCAUGUGAUUGCACGC
apparent Kd (MS2 coat protein [2]; [7]): 17.6 nM | apparent Kd (MS2 coat protein [2]; [8]): 15 nM

GUCCACGUCCAAGGAUAUAAUACGAUACAUGAGGAUCACCCAUGUAAGGAGUGUAGAGUACGAUGUUAGAAGGUGGCAUUGCAG
apparent Kd (MS2 coat protein [2]; [7]): 11.9 nM | apparent Kd (MS2 coat protein [2]; [8]): 11.1 nM

GUCGCAAUCCAGAAGGACGGGCUUGGCGAGUACGUAGGAUAUGGCAGUCACAUGAGGAUCACCCAUGUCAGGAAUUUAAUCAGG
apparent Kd (MS2 coat protein [2]; [9]): 53.8 nM | apparent Kd (MS2 coat protein [2]; [10]): 21.7 nM

GUCUUGUAAGGAUAUGAUCAGUAGGAAAGAUGGCAGCAUCAUCAGAAGGUACAUGAGGAUCACCCAUGUUGUGA
apparent Kd (MS2 coat protein [2]; [7]): 17 nM | apparent Kd (MS2 coat protein [2]; [8]): 22.9 nM

GUGAAACAUGAGGAUCACCCAUGUUAGGAUAUAACGCGACGGCAGGGAUCUGCGCUACUUAGAAGGAACGGGAC
apparent Kd (MS2 coat protein [2]; [7]): 11.5 nM | apparent Kd (MS2 coat protein [2]; [8]): 9.73 nM

GUGAUACUUGGAGGAUAUGCUUUCACCUGGUACUCUAUUACAGUGACAUGAGGAUCACCCAUGUAGCAGAAGGCCAGUCAUCGA
apparent Kd (MS2 coat protein [2]; [9]): 18.8 nM | apparent Kd (MS2 coat protein [2]; [10]): 9.73 nM

GUGAUCAGCGAGAAGGAGCGUGAACUGUUACGGAGAUGUAACAUAACAUGAGGAUCACCCAUGUGCUAGGAUAUCGGUAAAUAU
apparent Kd (MS2 coat protein [2]; [9]): 13.3 nM | apparent Kd (MS2 coat protein [2]; [10]): 7.4 nM

GUGGCGUAAGGAUAUCGUGGGAAGUGAUGAACGCUCUACUUCGAGAAGGUACAUGAGGAUCACCCAUGUGAGGG
apparent Kd (MS2 coat protein [2]; [7]): 151 nM | apparent Kd (MS2 coat protein [2]; [8]): 129 nM

GUUAUCGAACAUGAGGAUCACCCAUGUCAGAGCGGCCGACAGAGAAGGCCAAUUGACAAAUGAUUGGAGGAUAUCUGUACUUUU
apparent Kd (MS2 coat protein [2]; [9]): 19.3 nM | apparent Kd (MS2 coat protein [2]; [10]): 7.57 nM

GUUGCCCAGCGAGGAUAUGUGAACCGGCUGCUCACAGAAGGCGCAAAUGAUUUUCAUUAUUCCCGACAUGAGGAUCACCCAUGU
apparent Kd (MS2 coat protein [2]; [7]): 21.9 nM | apparent Kd (MS2 coat protein [2]; [8]): 16.3 nM

UAAAACAUGAGGAUCACCCAUGUAUUGAGUCGAGGACCGGUACGGCCGCCACUCGGCAAUAAUAACGACGCAUAGCAUGUAGGAA
apparent Kd (MS2 coat protein [2]; [11]): 12.7 nM | apparent Kd (MS2 coat protein [2]; [12]): 14.5 nM

UAAAUCUUACAACACAUGAGGAUCACCCAUGUACGGGCGGGAUAGGAUAUCGAAAUGGUCUCAAACGAGAAGGAUCCUUCUUAU
apparent Kd (MS2 coat protein [2]; [9]): 46.7 nM | apparent Kd (MS2 coat protein [2]; [10]): 27.8 nM

UACAAACAUGAGGAUCACCCAUGUAGUGAUACCAGCAUAACAGAUUGCCCUUGGCAGCACCGGUUUGUACUCAAACGAAGUACGG
apparent Kd (MS2 coat protein [2]; [5]): 64.2 nM | apparent Kd (MS2 coat protein [2]; [6]): 52.3 nM

UACUCGACUUAGAAGGGUUUGUGGACAGCCAGUGGCGUGCGUACAUGAGGAUCACCCAUGUCUCAACAGGAUAUAAGCAUUAGC
apparent Kd (MS2 coat protein [2]; [7]): 35 nM | apparent Kd (MS2 coat protein [2]; [8]): 27 nM

UAGAAACGUACGGCCGCCACUCGGAAUUGGCUCAGACCAUACGUACAUGAGGAUCACCCAUGUUAGAGGACCGGGUAUAAUCUAA
apparent Kd (MS2 coat protein [2]; [11]): 26.7 nM | apparent Kd (MS2 coat protein [2]; [12]): 20.3 nM

UAGAAUUAAGGAUAUACAGGAUCCGUACAAAUAUUGAUAGGACAUGAGGAUCACCCAUGUAGAAGGUAAGGCAG
apparent Kd (MS2 coat protein [2]; [7]): 21.1 nM | apparent Kd (MS2 coat protein [2]; [8]): 17.2 nM
